Laboratory results taken from ChEMBL document CHEMBL2380254, “Optimization of tocotrienols as antiproliferative and antimigratory leads” (Eur J Med Chem, 2013).

Key:
Assay type in all cases: functional
Malme-3M [1] = test: Growth inhibition of human MALME-3M cells after 48 hrs by sulforhodamine B assay
Summary of the method: (§1)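 NCI-60 panel cells grown in RPMI 1640 with 5% FBS and 2 mM L-glutamine, seeded at 5000–40,000 cells/well and preincubated 24 h. Five 10-fold dilutions (0.001–100 µM) from DMSO stocks were added for 48 h at 37 °C. Adherent cells were fixed with cold TCA (10% final) for 60 min at 4 °C, stained with 0.4% SRB, and read at 515 nm. GI50 was set where 100×(T−T0)/(C−T0)=50.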

T47D = test: Growth inhibition of human T47D cells after 48 hrs by sulforhodamine B assay
Summary of the method: (§2)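 NCI-60 five-dose screen. Cells were grown in RPMI 1640 with 5% FBS and 2 mM L-glutamine, plated at 5000–40,000 cells/well and incubated 24 h before dosing, with T0 plates TCA-fixed. DMSO stocks were diluted to doses of […] and exposed 48 h at 37 °C, 5% CO2. Cells were fixed with cold TCA (final 10%, 60 min, 4 °C), stained with 0.4% SRB in 1% acetic acid for 10 min, solubilized in 10 mM trizma base and read at 515 nm. GI50 is where 100×(T−T0)/(C−T0)=50.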

UACC-62 [2] = test: Growth inhibition of human UACC62 cells assessed as cell growth at 10 uM after 48 hrs by sulforhodamine B assay; details: UACC-62, 48 h, read-out: Activity
Summary of the method: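 Single-dose NCI-60 test at 10 µM. Cells were grown in RPMI 1640 with 5% FBS and 2 mM L-glutamine, preincubated 24 h, with T0 plates TCA-fixed. Exposure was 48 h at 37 °C, 5% CO2. Cells were fixed with cold TCA (final 10%, 4 °C, 60 min), stained with SRB and read at 515 nm. Percent growth was taken relative to T0 and untreated control; negative values denote cell kill.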

SNB-19 = test: Growth inhibition of human SNB19 cells after 48 hrs by sulforhodamine B assay; details: SNB-19, 48 h; summary of the method: as §2
MCF7 = test: Growth inhibition of human MCF7 cells assessed as cell growth at 10 uM after 48 hrs by sulforhodamine B assay; details: MCF7, 48 h, read-out: Activity
Summary of the method: (§3)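 Single-dose NCI-60 screen: adherent cells in RPMI 1640 with 5% FBS were exposed to 10 µM for 48 h at 37 °C after a 24 h preincubation. They were fixed in situ with cold TCA (10% final), stained with 0.4% SRB in 1% acetic acid, solubilized in 10 mM Tris base, and read at 515 nm. Percent growth was taken relative to time-zero and control plates.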

Malme-3M [3] = test: Growth inhibition of human MALME-3M cells assessed as cell growth at 10 uM after 48 hrs by sulforhodamine B assay; details: read-out: Activity; summary of the method: as §3
NCI-H23 [4] = test: Growth inhibition of human NCI-H23 cells assessed as cell growth at 10 uM after 48 hrs by sulforhodamine B assay; details: NCI-H23, 48 h, read-out: Activity; summary of the method: as §3
786-0 = test: Growth inhibition of human 786-0 cells after 48 hrs by sulforhodamine B assay; details: 786-0, 48 h
Summary of the method: (§4)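 NCI-60 screen: cells in RPMI 1640 with 5% FBS and 2 mM glutamine, 5000–40,000 cells/well, preincubated 24 h. Five concentrations (10-fold dilutions; 100 to 0.001 µM) applied for 48 h at 37 °C. TCA fixation, SRB stain, absorbance at 515 nm. Time-zero plates included; GI50 where 100×(T−T0)/(C−T0)=50.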

NCI-H23 [5] = test: Growth inhibition of human NCI-H23 cells after 48 hrs by sulforhodamine B assay; details: NCI-H23, 48 h; summary of the method: as §1
[6] = Growth inhibition of human NCI-ADR-RES cells assessed as cell growth at 10 uM after 48 hrs by sulforhodamine B assay; details: read-out: Activity; summary of the method: as §3
SK-MEL-2 = test: Growth inhibition of human SK-MEL-2 cells assessed as cell growth at 10 uM after 48 hrs by sulforhodamine B assay; details: SK-MEL-2, 48 h, read-out: Activity; summary of the method: as §3
MDA-MB-468 = test: Growth inhibition of human MDA-MB-468 cells after 48 hrs by sulforhodamine B assay; details: MDA-MB-468, 48 h; summary of the method: as §1
NCI-H522 [7] = test: Growth inhibition of human NCI-H522 cells assessed as cell growth at 10 uM after 48 hrs by sulforhodamine B assay; details: NCI-H522, 48 h, read-out: Activity; summary of the method: as §3
NCI-H522 [8] = test: Growth inhibition of human NCI-H522 cells after 48 hrs by sulforhodamine B assay; details: NCI-H522, 48 h; summary of the method: as §1
LOX IMVI = test: Growth inhibition of human LOXIMVI cells assessed as cell growth at 10 uM after 48 hrs by sulforhodamine B assay; details: read-out: Activity
Summary of the method: (§5)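 NCI-60 single-dose screen at 10 µM: cells in RPMI 1640 with 5% FBS, preincubated 24 h, then exposed 48 h at 37 °C. TCA fixation (16% final for suspension cells), SRB staining, absorbance 515 nm. Percent growth relative to time-zero and untreated control plates; negative values indicate cell kill.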

SF-268 = test: Growth inhibition of human SF268 cells assessed as cell growth at 10 uM after 48 hrs by sulforhodamine B assay; details: SF-268, 48 h, read-out: Activity; summary of the method: as §3
SR = test: Growth inhibition of human SR cells after 48 hrs by sulforhodamine B assay
Summary of the method: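 Suspension leukemia line in RPMI 1640 with 5% FBS and 2 mM L-glutamine, NCI-60 five-dose format ([…]), 48 h at 37 °C. Settled cells were fixed with 80% TCA (final 16%), stained with SRB and read at 515 nm. GI50 is where 100×(T−T0)/(C−T0)=50, with T0 measured at dosing.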

UACC-62 [9] = test: Growth inhibition of human UACC62 cells after 48 hrs by sulforhodamine B assay; details: UACC-62, 48 h; summary of the method: as §2
[10] = Growth inhibition of human Hs 578T cells after 48 hrs by sulforhodamine B assay; summary of the method: as §4
SF-539 = test: Growth inhibition of human SF539 cells assessed as cell growth at 10 uM after 48 hrs by sulforhodamine B assay; details: SF-539, 48 h, read-out: Activity; summary of the method: as §3
MDA-MB-435 = test: Growth inhibition of human MDA-MB-435 cells after 48 hrs by sulforhodamine B assay; details: MDA-MB-435, 48 h; summary of the method: as §1
IGROV-1 = test: Growth inhibition of human IGROV1 cells assessed as cell growth at 10 uM after 48 hrs by sulforhodamine B assay; details: IGROV-1, 48 h, read-out: Activity; summary of the method: as §5
[11] = Growth inhibition of human NCI-ADR-RES cells after 48 hrs by sulforhodamine B assay; summary of the method: as §1
KM12 = test: Growth inhibition of human KM12 cells assessed as cell growth at 10 uM after 48 hrs by sulforhodamine B assay; details: KM12, 48 h, read-out: Activity; summary of the method: as §5
HCT-15 = test: Growth inhibition of human HCT15 cells after 48 hrs by sulforhodamine B assay; details: HCT-15, 48 h; summary of the method: as §4
PC-3 = test: Growth inhibition of human PC3 cells assessed as cell growth at 10 uM after 48 hrs by sulforhodamine B assay; details: PC-3, 48 h, read-out: Activity; summary of the method: as §3

| SMILES | GI50 (Malme-3M [1]) [µM] | GI50 (T47D) [µM] | growth at 10 µM (UACC-62 [2]) [%] | GI50 (SNB-19) [µM] | growth at 10 µM (MCF7) [%] | growth at 10 µM (Malme-3M [3]) [%] | growth at 10 µM (NCI-H23 [4]) [%] | GI50 (786-0) [µM] | GI50 (NCI-H23 [5]) [µM] | growth at 10 µM [6] [%] | growth at 10 µM (SK-MEL-2) [%] | GI50 (MDA-MB-468) [µM] | growth at 10 µM (NCI-H522 [7]) [%] | GI50 (NCI-H522 [8]) [µM] | growth at 10 µM (LOX IMVI) [%] | growth at 10 µM (SF-268) [%] | GI50 (SR) [µM] | GI50 (UACC-62 [9]) [µM] | GI50 [10] [µM] | growth at 10 µM (SF-539) [%] | other results |
| --- | --- | --- | --- | --- | --- | --- | --- | --- | --- | --- | --- | --- | --- | --- | --- | --- | --- | --- | --- | --- | --- |
| CC(C)=CCC/C(C)=C/CC/C(C)=C/CC[C@]1(C)CCc2c3c(cc(C)c2O1)OCN(CCCCCCCCO)C3 | 7.15 | 3.94 | -15.3 | 1.36 | -93.3 | -56.5 | -20.7 | 2.71 | 4.4 | 18.7 | -52 | 0.591 | -81.6 | 3.75 | -86.9 | -83.1 | 0.785 | 4.79 | 0.938 | -94.4 | GI50 (MDA-MB-435): 1.16 µM; growth at 10 µM (IGROV-1): -79.9%; GI50 [11]: 3.37 µM; growth at 10 µM (KM12): -88.1%; GI50 (HCT-15): 3 µM |
| CC(C)=CCC/C(C)=C/CC/C(C)=C/CC[C@]1(C)CCc2c3c(c(C)c(C)c2O1)OCN(CCCCCCO)C3 | 2.78 | 2.84 | 86.7 | 2.48 | -69.5 | 85.7 | 47 | 2.79 | 2.84 | 30.1 | 91.8 | 2.61 | 68.3 | 3.45 | -88.4 | 26 | 2.7 | 2.67 | 3.04 | 66.1 | growth at 10 µM (PC-3): 51%; GI50 (MDA-MB-435): 2.95 µM; growth at 10 µM (IGROV-1): -23.6%; GI50 [11]: 2.87 µM; growth at 10 µM (KM12): 7.87%; GI50 (HCT-15): 2.69 µM |
| CC(C)=CCC/C(C)=C/CC/C(C)=C/CC[C@]1(C)CCc2c3c(c(C)c(C)c2O1)OCN(CCCCCCCCO)C3 | 3.14 | 3.03 | 93.1 | 2.47 | 4.37 | 71.7 | 56.1 | 2.72 | 3.16 | 66.6 | 71.7 | 2.57 | 30.9 | 2.91 | -80.1 | 54.9 | 2.65 | 2.51 | 2.61 | 72.6 | growth at 10 µM (PC-3): 26.8%; GI50 (MDA-MB-435): 3.2 µM; growth at 10 µM (IGROV-1): -53.1%; GI50 [11]: 5.5 µM; growth at 10 µM (KM12): 15.7%; GI50 (HCT-15): 3.32 µM |
| CC(C)=CCC/C(C)=C/CC/C(C)=C/CC[C@]1(C)CCc2c3c(cc(C)c2O1)OCN(C1CCN(Cc2ccccc2)CC1)C3 | 2.13 | 2.18 | 93.6 | 1.61 | -36 | 122 | 38.7 | 1.52 | 1.51 | 62.9 | 109 | 1.41 | -24.9 | 1.81 | -47.4 | 12.9 | 0.217 | 1.48 | 1.51 | 80.6 | growth at 10 µM (PC-3): 33.2%; GI50 (MDA-MB-435): 1.2 µM; growth at 10 µM (IGROV-1): -48.5%; GI50 [11]: 2.56 µM; growth at 10 µM (KM12): -44%; GI50 (HCT-15): 4.03 µM |
